GAA850 FXN act: FXN promoter activators, primary screen, cell-based, luciferase luminescence, HEK293 lucGAA850; hit rate 0.56% among 360,000; activation, % at 6 µM; AID 540364, 2011; HEK293 lucGAA850 FXN promoter luciferase reporter, 24 h; percent of 10 µM SAHA response;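 active = activation above the average of all compounds screened plus 3 SD, cutoff fixed separately per campaign, cut at about 7.5% in these data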;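 also: 0% = DMSO wells and 100% = 10 µM SAHA wells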
HTR2A ag: mouse Htr2a agonists via beta-arrestin recruitment, primary screen, cell-based, luminescence; CHO-K1 mHTR2A beta-arrestin complementation; percent of 30 µM serotonin response; activation, % at 7.6 µM; hit rate 0.66% among 360,000;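 active = activation above a run cutoff, the mean activation of all tested compounds plus 3 SD, cut at about 14% in these data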;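 also: 0% = plate median of compound wells and 100% = 30 µM serotonin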
MC4R ag barr: MC4R agonists recruiting beta-arrestin, primary screen, cell-based, luminescence, agonist arm of biased-ligand search. U2OS MC4R beta-arrestin complementation; percent of melanotan II response, DMSO zero. activation, % at 8.9 µM. hit rate 0.98% among 360,000. AID 540308, 2011;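 active = activation above a per-plate cutoff, the mean activation of sample wells on that plate plus 3 SD, cut at about 8% in these data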
Target sequence (P32245 whole entry, looked up): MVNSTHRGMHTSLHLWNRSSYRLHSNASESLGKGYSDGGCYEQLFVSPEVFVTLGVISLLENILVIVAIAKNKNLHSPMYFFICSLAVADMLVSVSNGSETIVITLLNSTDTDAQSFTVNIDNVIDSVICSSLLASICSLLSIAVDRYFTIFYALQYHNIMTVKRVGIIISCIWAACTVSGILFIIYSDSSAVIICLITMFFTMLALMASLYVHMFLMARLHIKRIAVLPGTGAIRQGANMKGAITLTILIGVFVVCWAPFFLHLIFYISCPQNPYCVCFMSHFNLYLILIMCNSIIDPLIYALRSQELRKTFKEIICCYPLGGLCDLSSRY
MC4R antag cAMP: MC4R antagonists of cAMP signaling, primary screen, cell-based, TR-FRET, antagonist arm of biased-ligand search; MC4R-expressing cells, MTII-stimulated cAMP, LANCE TR-FRET; inhibition, % at 6.5 µM; hit rate 0.48% among 360,000; AID 540295, 2011;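 active = inhibition above its plate's cutoff, the mean of tested wells on that plate plus 3 SD, cut at about 29% in these data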;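 also: 0% = Melanotan II alone and 100% = Melanotan II plus saturating MCL0020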
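Assay system: U2OS-MC4R stable cell line; Also added: Melanotan II; Technique: Eu-cAMP/anti-cAMP TR-FRET, emission 671 nm; Times: 30-min compound, 1-h challenge, 1-h detection, room temperature.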
AHR activator: AHR activators, primary screen, cell-based, luminescence, luciferase reporter, human; activation, % at 5 µM; Aryl hydrocarbon receptor (Homo sapiens), P35869; AHR-responsive luciferase reporter cells; AID 2796, 2010; hit rate 2.5% among 320,000; in the data active = activation above about 47%;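 also: 0% = vehicle wells and 100% = reference agonist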
U2OS cAMP counter: nonselective cAMP signaling inhibitors, parental cells, counter-screen for MC4R biased antagonist project, cell-based, TR-FRET, U2OS, forskolin, triplicate | shares compounds with MC4R antag cAMP | LANCE TR-FRET | inhibition, % at 6.5 µM | hit rate 26% among 1,600;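 active = mean inhibition over triplicates above the low-control well mean plus 3 SD, set per campaign, cut at about 13% in these data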;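 also: signal is single emission at 671 nm which falls as cellular cAMP rises; 0% = forskolin-stimulated wells and 100% = buffer without forskolin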
MC4R cAMP antag: MC4R cAMP antagonists, retest, confirmation, cell-based, TR-FRET; shares compounds with MC4R antag cAMP; MC4R-expressing cells, MTII-stimulated cAMP; inhibition, % at 6.5 µM; hit rate 27% among 1,600; AID 602195, 2012; in the data active = inhibition above about 29%;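 also: 0% = agonist stimulated wells alone and 100% = agonist stimulated wells plus saturating reference antagonist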
An asterisk follows results filed as active; · = not tested or not shown. A selection: hits, their analogues and other compounds. The true share with any hit is near 4.7%.

SMILES | GAA850 FXN act | HTR2A ag | MC4R ag barr | MC4R antag cAMP | AHR activator | U2OS cAMP counter | MC4R cAMP antag
O=C1c2cccc3cc([N+](=O)[O-])cc(c23)C(=O)N1CCN1CCCC1 | -6 | 2 | 0 | -9 | · | · | ·
CCCc1nnc(NC(=S)Nc2ccccc2)s1 | 1 | 1 | 1 | 13 | 9 | · | ·
COc1cccc(CNS(=O)(=O)/C=C/c2ccc(OC)c(OC)c2)c1 | 2 | 7 | -3 | 34* | 1 | 0 | 6
NS(=O)(=O)c1ccc(N2N=C(c3ccccc3)CC2c2ccc(Br)cc2)cc1 (stereo not given) | -2 | -3 | 5 | 37* | · | -13 | -16
CCc1ccccc1NC(=O)CNC(=O)c1ccccc1OCc1c(C)noc1C | 0 | -8 | -4 | 2 | 2 | · | ·
CN(C)CCNc1cnn(-c2ccccc2)c(=O)c1Cl | -1 | 0 | 4 | 29* | 3 | -2 | -17
Cc1cc2nc[nH]c2cc1[N+](=O)[O-] | 1 | -1 | 0 | 29* | -2 | 5 | 2
COc1ccccc1NC(=O)NC1CCS(=O)(=O)C1 (stereo not given) | -2 | 4 | -1 | 34* | -2 | 2 | 5
CC(OC(=O)Cn1cnc2c1c(=O)n(C)c(=O)n2C)C(=O)NC(C)c1ccc(Cl)cc1Cl (stereo not given) | -2 | -4 | -4 | 36* | 12 | 12 | 12
CC(C)C[C@@H]1Cc2[nH]c(=S)[nH]c(=O)c2[C@H](CCc2ccccc2)O1 | · | -8 | · | · | · | · | ·
COc1ccc(NC(=O)N2CCN(c3nc4ccccc4n3C(C)C)CC2)cc1 | 0 | 4 | 3 | 30* | -4 | 1 | 2
COCC(=O)Oc1cc(-c2ccc(C)cc2C)c(OC(=O)COC)c(-c2ccc(C)cc2C)c1 | -4 | -1 | 0 | 30* | · | 8 | 6
Cc1ccc(/C=C2\SC(=S)N(CCC(=O)NNC(=O)c3ccccc3O)C2=O)cc1 | -1 | 0 | 0 | 0 | -1 | · | ·
CCc1noc(C)c1C(=O)OCC(=O)Nc1cccc(C)c1 | 1 | -7 | 0 | 1 | 0 | · | ·
CCCCNC(=O)COC(=O)c1cc2c(C)nn(-c3ccccc3)c2s1 | 1 | 2 | 0 | 3 | 0 | · | ·
CCCCOc1ccc(C(NC(=O)OCC)NC(=O)OCC)cc1 | 2 | 2 | -2 | 29* | 3 | 0 | 2
O=C(COC(=O)C12CC3CC(CC(Cl)(C3)C1)C2)Nc1ccccc1 | 0 | 3 | 4 | 8 | -1 | · | ·
CCc1nc(SCC(=O)Nc2nc3c(s2)CCCC3)c2ccccc2n1 | -2 | -1 | 2 | 33* | 9 | 17* | 47*
O=C1C2N=NN(CC(=O)N3N=C(c4ccccc4)CC3c3ccc([N+](=O)[O-])cc3)C2C(=O)N1c1ccccc1 (stereo not given) | · | · | · | · | 2 | · | ·
CC(OC(=O)c1cnccn1)C(=O)Nc1nc(-c2cccc([N+](=O)[O-])c2)cs1 (stereo not given) | 4 | 5 | 0 | 1 | 3 | · | ·
CCOC(=O)C1=CCN(S(=O)(=O)c2ccccc2C)C1c1cccc(Cl)c1 (stereo not given) | · | -3 | · | · | · | · | ·
O=C(N/C(=C\c1ccc([N+](=O)[O-])cc1)C(=O)N1CCCCC1)c1ccccc1Br | -2 | 0 | -3 | 6 | 14 | · | ·
CN(C)c1ncnc2c1ncn2[C@H]1CN(Cc2cccnc2)C[C@@H](CO)O1 | 2 | 0 | 1 | 5 | · | · | ·
CC(C)(C)c1ccc(-n2nc(C#N)c(Cl)cc2=O)cc1 | -8 | -5 | -3 | 94* | · | 41* | 89*
COc1ccc(CNC(=O)OC2CC3CC2[C@H]2CCCCN2C3=O)cc1 (stereo not given in full) | · | 0 | · | · | · | · | ·

Assay outcomes from PubChem.
